Measured values collected from several papers.
Lines come from different studies, so protocols differ.
ADH1 W55R: ADH1 (Saccharomyces cerevisiae, UniProt P00330, W55R)
lecA: PA-I galactophilic lectin (lecA, Pseudomonas aeruginosa, UniProt Q05097)
Chymotrypsinogen A: Chymotrypsinogen A (Bos taurus, UniProt P00766)

NC(=O)C1=CN([C@@H]2O[C@H](COP(=O)(O)OP(=O)(O)OC[C@H]3O[C@@H](n4cnc5c(N)ncnc54)[C@H](O)[C@@H]3O)[C@@H](O)[C@H]2O)C=CC1
Ki (ADH1 W55R; enzyme activity, inhibitor): 570 µM

O=C(CCCn1cc(CN2CCN(c3cc4c(cc3F)c(=O)c(C(=O)O)cn4C3CC3)CC2)nn1)Nc1ccc(S[C@@H]2O[C@H](CO)[C@H](O)[C@H](O)[C@H]2O)cc1
Ki (lecA; ligand displacement, FP): 3 µM

CCCC[C@H](NC(=O)[C@H](CCCCN)NC(=O)[C@H](CO)NC(=O)[C@H](CO)NC(=O)OCc1ccccc1)C(=O)N[C@@H](CCCBr)B(O)O
Ki (Chymotrypsinogen A; enzyme activity, inhibitor, fluorescence): 0.197 µM

O=C(CCCCn1cc(CCN2CCN(c3cc4c(cc3F)c(=O)c(C(=O)O)cn4C3CC3)CC2)nn1)Nc1ccc(S[C@@H]2O[C@H](CO)[C@H](O)[C@H](O)[C@H]2O)cc1
Ki (lecA; ligand displacement, FP): 2.7 µM

Cc1ccc2c(c1)c1c3n2CCNC3CCC1 (stereo not shown)
Ki (Amine oxidase [flavin-containing] A (Maoa, Rattus norvegicus, UniProt P21396); enzyme activity, inhibitor; pH 7.5): 0.77 µM

OCC(F)(F)F
Ki (ADH1 W55R; enzyme activity, inhibitor): 74000 µM

O=[N+]([O-])c1ccc(O[C@@H]2O[C@H](CO)[C@H](O)[C@H](O)[C@H]2O)cc1
Ki (lecA; ligand displacement, FP): 26.9 µM

CCCC[C@H](NC(=O)[C@H](CCC(N)=O)NC(=O)[C@H](CO)NC(=O)[C@H](C)NC(=O)CCCCCN)C(=O)N[C@@H](CCCBr)B(O)O
Ki (Chymotrypsinogen A; enzyme activity, inhibitor, fluorescence): 0.166 µM

[N-]=[N+]=NCCC(=O)Nc1ccc(S[C@@H]2O[C@H](CO)[C@H](O)[C@H](O)[C@H]2O)cc1
Ki (lecA; ligand displacement, FP): 3.96 µM

CCCC[C@H](NC(=O)[C@H](CCC(N)=O)NC(=O)[C@H](CO)NC(=O)[C@H](Cc1ccccc1)NC(=O)CCCCCN)C(=O)N[C@@H](Cc1ccccc1)B(O)O
Ki (Chymotrypsinogen A; enzyme activity, inhibitor, fluorescence): 0.000135 µM

NC(=O)C1=CN([C@@H]2O[C@H](COP(=O)(O)OP(=O)(O)OC[C@H]3O[C@@H](n4cnc5c(N)ncnc54)[C@H](O)[C@@H]3O)[C@@H](O)[C@H]2O)C=CC1
Ki (ADH1 (Saccharomyces cerevisiae, UniProt P00330, H49E); enzyme activity, inhibitor): 12 µM

CCCC[C@H](NC(=O)[C@H](CCC(N)=O)NC(=O)[C@H](CO)NC(=O)[C@H](Cc1ccccc1)NC(=O)CCCCCN)C(=O)N[C@@H](CCCBr)B(O)O
Ki (Chymotrypsinogen A; enzyme activity, inhibitor, fluorescence): 0.58 µM

[N-]=[N+]=NCC(=O)Nc1ccc(S[C@@H]2O[C@H](CO)[C@H](O)[C@H](O)[C@H]2O)cc1
Ki (lecA; ligand displacement, FP): 4.16 µM
